Converted amounts (≈) assume the structure as drawn. The source made the active and inactive calls.
What was measured:
Mus musculus [1] = experiment: Toxicity in PS mouse allografted with mouse P388 cells assessed as change in body weight at 3.1 ug/kg relative to control; format: organism-based; conditions: in vivo, 0.0031 mg/kg
How it was run: (§1)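 P388 (PS) leukemia in mice, 6 mice per dose group. Weight change is the difference in grams between treated and control animals. Survivors are recorded on toxicity day, normally 4 days after the first injection.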

Mus musculus [2] = experiment: Toxicity in PS mouse allografted with mouse P388 cells assessed as survival at 50 ug/kg after 4 days; format: organism-based; conditions: in vivo, 0.05 mg/kg, 96 h
How it was run: (§2)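 PS (P388) leukemic mice, six started per dose group. Toxicity scored as survivors on the toxicity day over the number of mice started. The toxicity day is normally 4 days after the first injection.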

Mus musculus [3] = experiment: Toxicity in PS mouse allografted with mouse P388 cells assessed as survival at 100 ug/kg after 4 days; format: organism-based; conditions: in vivo, 0.1 mg/kg, 96 h; how it was run: as §2
Mus musculus [4] = experiment: Toxicity in PS mouse allografted with mouse P388 cells assessed as survival at 25 ug/kg after 4 days; format: organism-based; conditions: in vivo, 0.025 mg/kg, 96 h; how it was run: as §2
Mus musculus [5] = experiment: Toxicity in PS mouse allografted with mouse P388 cells assessed as survival at 12.5 ug/kg after 4 days; format: organism-based; conditions: in vivo, 0.0125 mg/kg, 96 h; how it was run: as §2
Mus musculus [6] = experiment: Toxicity in PS mouse allografted with mouse P388 cells assessed as survival at 6.2 ug/kg after 4 days; format: organism-based; conditions: in vivo, 0.0062 mg/kg, 96 h; how it was run: as §2
Mus musculus [7] = experiment: Toxicity in PS mouse allografted with mouse P388 cells assessed as survival at 3.1 ug/kg after 4 days; format: organism-based; conditions: in vivo, 0.0031 mg/kg, 96 h; how it was run: as §2
Mus musculus [8] = experiment: Toxicity in PS mouse allografted with mouse P388 cells assessed as survival at 200 ug/kg after 4 days; format: organism-based; conditions: in vivo, 0.2 mg/kg, 96 h; how it was run: as §2
Mus musculus [9] = experiment: Toxicity in PS mouse allografted with mouse P388 cells assessed as survival at 1.8 ug/kg after 4 days; format: organism-based; conditions: in vivo, 0.0018 mg/kg, 96 h; how it was run: as §2
Mus musculus [10] = experiment: Toxicity in PS mouse allografted with mouse P388 cells assessed as survival at 0.9 ug/kg after 4 days; format: organism-based; conditions: in vivo, 0.0009 mg/kg, 96 h; how it was run: as §2
Mus musculus [11] = experiment: Toxicity in PS mouse allografted with mouse P388 cells assessed as change in body weight at 100 ug/kg relative to control; format: organism-based; conditions: in vivo, 0.1 mg/kg; how it was run: as §1
Mus musculus [12] = experiment: Toxicity in PS mouse allografted with mouse P388 cells assessed as change in body weight at 50 ug/kg relative to control; format: organism-based; conditions: in vivo, 0.05 mg/kg; how it was run: as §1
Mus musculus [13] = experiment: Toxicity in PS mouse allografted with mouse P388 cells assessed as change in body weight at 25 ug/kg relative to control; format: organism-based; conditions: in vivo, 0.025 mg/kg; how it was run: as §1
Mus musculus [14] = experiment: Toxicity in PS mouse allografted with mouse P388 cells assessed as change in body weight at 12.5 ug/kg relative to control; format: organism-based; conditions: in vivo, 0.0125 mg/kg; how it was run: as §1
Mus musculus [15] = experiment: Toxicity in PS mouse allografted with mouse P388 cells assessed as change in body weight at 6.2 ug/kg relative to control; format: organism-based; conditions: in vivo, 0.0062 mg/kg; how it was run: as §1
Mus musculus [16] = experiment: Toxicity in PS mouse allografted with mouse P388 cells assessed as change in body weight at 200 ug/kg relative to control; format: organism-based; conditions: in vivo, 0.2 mg/kg; how it was run: as §1
Mus musculus [17] = experiment: Toxicity in PS mouse allografted with mouse P388 cells assessed as change in body weight at 1.8 ug/kg relative to control; format: organism-based; conditions: in vivo, 0.0018 mg/kg; how it was run: as §1
Mus musculus [18] = experiment: Toxicity in PS mouse allografted with mouse P388 cells assessed as change in body weight at 0.9 ug/kg relative to control; format: organism-based; conditions: in vivo, 0.0009 mg/kg; how it was run: as §1
P388 [19] = experiment: Antitumor activity against mouse P388 cells allografted in PS mouse assessed as median survival time at 100 ug/kg relative to control; format: functional
How it was run: (§3)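 P388 leukemia (PS) in mice, six mice started per dose group. Read-out is T/C: median survival time of the treated group divided by that of the untreated control group, expressed as a percent. The NIH protocol counts a compound as active when T/C > 125%.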

P388 [20] = experiment: Antitumor activity against mouse P388 cells allografted in PS mouse assessed as median survival time at 50 ug/kg relative to control; format: functional; how it was run: as §3
P388 [21] = experiment: Antitumor activity against mouse P388 cells allografted in PS mouse assessed as median survival time at 25 ug/kg relative to control; format: functional; how it was run: as §3
P388 [22] = experiment: Antitumor activity against mouse P388 cells allografted in PS mouse assessed as median survival time at 12.5 ug/kg relative to control; format: functional; how it was run: as §3
P388 [23] = experiment: Antitumor activity against mouse P388 cells allografted in PS mouse assessed as median survival time at 6.2 ug/kg relative to control; format: functional; how it was run: as §3
P388 [24] = experiment: Antitumor activity against mouse P388 cells allografted in PS mouse assessed as median survival time at 3.1 ug/kg relative to control; format: functional; how it was run: as §3
P388 [25] = experiment: Antitumor activity against mouse P388 cells allografted in PS mouse assessed as median survival time at 200 ug/kg relative to control; format: functional; how it was run: as §3
P388 [26] = experiment: Antitumor activity against mouse P388 cells allografted in PS mouse assessed as median survival time at 1.8 ug/kg relative to control; format: functional; how it was run: as §3
P388 [27] = experiment: Antitumor activity against mouse P388 cells allografted in PS mouse assessed as median survival time at 0.9 ug/kg relative to control; format: functional; how it was run: as §3
KB = experiment: Cytotoxicity against human KB cells; format: functional; conditions: read-out: ED50 (the source's name)
Tubulin (Homo sapiens) = Tubulin (Homo sapiens) (UniProt P68371+Q9H4B7+P0DPH7+P68366+Q13509+Q71U36+P04350+Q3ZCM7+P07437+P68363+Q9BQE3+Q6PEY2+Q13885+Q9BVA1+Q9BUF5); experiment: Inhibition of brain tubulin polymerization (unknown origin) at 37 degC by spectrophotometry
Paracentrotus lividus = experiment: Antimitotic activity against sea urchin eggs assessed as drug level causing inhibition of mitosis; format: functional; conditions: Egg

For `COc1cc2cc(c1Cl)N(C)C(=O)C[C@H](OC(=O)CBr)[C@]1(C)O[C@H]1[C@H](C)[C@@H]1C[C@@](O)(NC(=O)O1)[C@H](OC)/C=C/C=C(\C)C2`, the Activity (Mus musculus [1]) was -0.2 g, the Activity (Mus musculus [2]) was “Non-toxic” and the Activity (Mus musculus [3]) was “Non-toxic”. For the same molecule, the Activity (Mus musculus [4]) was “Non-toxic”, the Activity (Mus musculus [5]) was “Non-toxic” and the Activity (Mus musculus [6]) was “Non-toxic”. For the same molecule, the Activity (Mus musculus [7]) was “Non-toxic”, the Activity (Mus musculus [8]) was “Toxic” and the Activity (Mus musculus [9]) was “Non-toxic”. The Activity (Mus musculus [10]) was “Non-toxic”, the Activity (Mus musculus [11]) was -1.3 g and the Activity (Mus musculus [12]) was -0.3 g. The Activity (Mus musculus [13]) was -0.5 g, the Activity (Mus musculus [14]) was -0.3 g and the Activity (Mus musculus [15]) was 0.2 g. The Activity (Mus musculus [16]) was -2.5 g, the Activity (Mus musculus [17]) was -0.6 g and the Activity (Mus musculus [18]) was -0.4 g. It also gave a T/C (P388 [19]) of 232%, a T/C (P388 [20]) of 189% and a T/C (P388 [21]) of 162%. It also gave a T/C (P388 [22]) of 153%, a T/C (P388 [23]) of 146% and a T/C (P388 [24]) of 130%. It also gave a T/C (P388 [25]) of less than 80%, a T/C (P388 [26]) of 131% and a T/C (P388 [27]) of 129%. For the same molecule, the EC50 (KB) was 0.44 ng/mL (≈ 0.641 nM), the inhibition (Tubulin (Homo sapiens)) was “Active” and the Activity (Paracentrotus lividus) was 1 ×10⁻⁸ mol/L.

Source: ChEMBL document CHEMBL3244382, “Structural requirements for antileukemic activity among the naturally occurring and semisynthetic maytansinoids” (J Med Chem, 1978)
